Laboratory results: ChEMBL document CHEMBL1126038, “3-(2-Carboxyindol-3-yl)propionic acid-based antagonists of the N-methyl-D-aspartic acid receptor associated glycine binding site” (J Med Chem, 1992)

Columns and labels:
[1] = Ability to compete with […] for rat cortical and hippocampal membrane glutamate binding site.; format: tissue-based, Hippocampus
Outline: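 Competition binding against [³H]CPP at the glutamate site, using rat cortical and hippocampal membranes. Values are means of two or more experiments, with standard errors ±10-30% of the mean.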

[2] = target: Glutamate NMDA receptor; test: Ability to compete with [3H]glycine for strychnine-insensitive binding sites on rat cortical and hippocampal membrane; format: tissue-based, Hippocampus
Outline: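 Rat cortical plus hippocampal membranes, competing against [³H]glycine at strychnine-insensitive sites. Values are the mean of ≥2 experiments, with SE within 10-30% of the mean.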

[3] = target: Glutamate NMDA receptor (Rattus norvegicus) (UniProt P35439+Q00959+Q00960+Q00961+Q62645+Q8VHN2+Q9R1M7); test: Ratio of the inhibitory activity against […] for rat cortical and hippocampal membrane glutamate binding site to [3H]glycine for rat cortical and hippocampal membrane binding site.; format: tissue-based; settings: Hippocampus
[4] = The compound was evaluated for the ability to compete with […] for rat cortical and hippocampal membrane glutamate binding site.; format: tissue-based, Hippocampus
Outline: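 Competition binding against [³H]CPP at the glutamate site, using rat cortical and hippocampal membranes. […] Values are means of two or more experiments, with standard errors ±10-30% of the mean.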

[5] = target: Glutamate receptor ionotropic, NMDA 1 (Rattus norvegicus, UniProt P35439); test: The compound was evaluated for the ability to compete with [3H]glycine for strychnine-insensitive binding sites on rat cortical and hippocampal membrane; format: tissue-based, Hippocampus
Outline: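 Rat cortical plus hippocampal membranes, competing against [³H]glycine at strychnine-insensitive sites. […] Values are the mean of ≥2 experiments, with SE within 10-30% of the mean.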

[6] = target: Glutamate receptor ionotropic, kainate; test: The compound was evaluated […] for the competitive binding against [3H]kainate for rat cortical and hippocampal membrane glutamate binding site.
[7] = target: Glutamate receptor ionotropic, AMPA (Rattus norvegicus, UniProt P19490+P19491+P19492+P19493); test: The compound was evaluated […] for the competitive binding against […] for rat cortical and hippocampal membrane glutamate binding site.
[8] = tested on: Mus musculus; test: The compound was evaluated in vivo for the anticonvulsant activity in audiogenic seizure model (intraperitoneal), for 2 hr drug pretreatment time; format: functional; settings: ip
Outline: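 Male DBA/2J audiogenic-susceptible mice (groups of 6-8) got test compound in methylcellulose, with saline controls by the same route. A 110 dB (12 KHz) sound was given for 30 s. Absence of tonic hindlimb extension counted as protection. ED50 was reported.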

[9] = tested on: Mus musculus; test: The compound was evaluated in vivo for the anticonvulsant activity in quinolinic acid + probenecid seizure model (intravenous), for 5 min drug pretreatment time; format: functional
Outline: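 Quinolinic acid seizure in mice: probenecid 200 mg/kg ip given 30 min before the test compound. Test compound in distilled water with Tween (1 mL/kg), then icv quinolinic acid (7.7 μg in 5 μL saline). Mice were watched 15 min for clonic-tonic seizures.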

[10] = tested on: Mus musculus; test: The compound was evaluated in vivo for the anticonvulsant activity in quinolinic acid seizure model (intracerebroventricular), for 5 min drug pretreatment time; format: functional; settings: central
Outline: (§1)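 Mice got test compound in distilled water with a few drops of Tween (1 mL/kg) at set times before icv quinolinic acid (7.7 μg in 5 μL saline). Clonic-tonic seizures were watched for 15 min, and non-convulsing mice counted as protected.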

[11] = tested on: Mus musculus; test: The compound was evaluated in vivo for the anticonvulsant activity in quinolinic acid seizure model (intraperitoneal), for 2 hr drug pretreatment time; format: functional; settings: ip; outline: as §1
[12] = tested on: Mus musculus; test: The compound was evaluated in vivo for the anticonvulsant activity in quinolinic acid seizure model (intravenous), for 5 min drug pretreatment time; format: functional; outline: as §1

SMILES	IC50 [1] [µM]	IC50 [2] [µM]	Ratio [3]	other results
O=C(O)COc1cc(C(=O)O)nc2ccccc12	710	25	28	–
O=C(O)CCc1c(C(=O)O)[nH]c2c1ccc1ccccc12	–	> 100	–	–
O=C(O)CCc1c(C(=O)O)[nH]c2ccccc12	34	27	1	–
Cn1c(C(=O)O)c(CCC(=O)O)c2c(Cl)cc(Cl)cc21	> 100	45	> 2	–
O=C(O)CCc1c(C(=O)O)[nH]c2ccc(Cl)cc12	25	23	2	–
O=C(O)CCc1c(C(=O)O)[nH]c2cc(F)cc(F)c12	–	4	–	–
O=C(O)CSc1c(C(=O)O)[nH]c2ccccc12	16	12	1.6	–
O=C(O)c1cc2ccccc2[nH]1 [INDOLE-2-CARBOXYLIC ACID]	4200	–	40	–
O=C(O)CCc1c(C(=O)O)[nH]c2cccc(C(F)(F)F)c12	–	13	–	–
O=C(O)CCc1c(C(=O)O)[nH]c2cc(F)ccc12	–	5	–	–
O=C(O)CCc1c(C(=O)O)[nH]c2cccc([N+](=O)[O-])c12	–	75	–	–
O=C(O)c1cc(O)c2c(Cl)cc(Cl)cc2n1	12	0.143	80	–
COc1cc(C(=O)O)nc2ccccc12	–	–	–	IC50 [4]: > 100 µM; IC50 [5]: > 100 µM
O=C(O)CCc1c(C(=O)O)[nH]c2cccc(Cl)c12	60	–	10	–
COc1ccc2c(CCC(=O)O)c(C(=O)O)[nH]c2c1	141	13	11	–
O=C(O)CCc1c(C(=O)O)[nH]c2cccc(F)c12	51	17	3	–
COc1cc(OC)c2c(CCC(=O)O)c(C(=O)O)[nH]c2c1	–	> 100	–	–
O=C(O)CCc1c(C(=O)O)[nH]c2c(Cl)cccc12	> 1000	> 100	> 1	–
O=C(O)CCc1cc(C(=O)O)nc2ccccc12	> 100	> 100	–	–
O=C(O)CCc1c(C(=O)O)[nH]c2cc(Cl)cc(Cl)c12	358	0.17	2100 CPP/GLY	IC50 [6]: 418 µM; IC50 [7]: 273 µM; ED50 [8]: 100 mg/kg; ED50 [9]: 50 mg/kg; ED50 [10]: 1.5 µg; ED50 [11]: 256 mg/kg; ED50 [12]: > 50 mg/kg
CS(=O)(=O)Nc1ccc2c(CCC(=O)O)c(C(=O)O)[nH]c2c1	–	> 100	–	–
O=C(O)c1cc2c(Cl)cc(Cl)cc2[nH]1	> 1000	–	> 150	–
O=C(O)c1cc(=O)c2ccccc2[nH]1 [TRANSTORINE]	71	–	–	–
O=C(O)CCc1c(C(=O)O)[nH]c2cc(Oc3ccccc3)ccc12	–	> 1000	–	–
O=C(O)CCc1c(C(=O)O)[nH]c2cc(Cl)ccc12	283	2	140	–
O=C(O)CCc1c(C(=O)O)[nH]c2cc(C(F)(F)F)ccc12	–	8	–	–
O=C(O)CCc1c(C(=O)O)[nH]c2cc([N+](=O)[O-])ccc12	–	2.5	–	–
O=C(O)CSc1c(C(=O)O)[nH]c2cc(Cl)cc(Cl)c12	–	0.1	–	IC50 [6]: > 100 µM; IC50 [7]: > 100 µM
O=C(O)CCc1c(C(=O)O)[nH]c2ccc3ccccc3c12	–	> 100	–	–
